Our source for the Ki and Activity values is ChEMBL document CHEMBL1147851, “Novel class of arylpiperazines containing N-acylated amino acids: their synthesis, 5-HT1A, 5-HT2A receptor affinity, and in vivo pharmacological evaluation” (Bioorg Med Chem, 2007).

The target of experiment [1] is T1, 5-hydroxytryptamine receptor 1A (Rattus norvegicus, UniProt P19327).
T1 sequence (P19327 whole entry): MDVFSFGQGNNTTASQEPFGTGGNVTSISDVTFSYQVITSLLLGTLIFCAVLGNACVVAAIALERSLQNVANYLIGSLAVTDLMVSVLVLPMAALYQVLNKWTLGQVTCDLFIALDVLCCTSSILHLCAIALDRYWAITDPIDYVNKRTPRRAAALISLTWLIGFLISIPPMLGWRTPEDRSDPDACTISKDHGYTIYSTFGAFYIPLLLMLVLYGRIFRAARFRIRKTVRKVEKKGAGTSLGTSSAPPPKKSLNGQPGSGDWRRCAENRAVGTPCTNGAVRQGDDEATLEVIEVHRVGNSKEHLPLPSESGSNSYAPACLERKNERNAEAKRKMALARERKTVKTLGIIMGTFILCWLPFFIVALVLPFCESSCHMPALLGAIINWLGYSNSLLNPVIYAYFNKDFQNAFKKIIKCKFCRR
Nature of the experiment: Displacement of [3H]8-OH-DPAT from serotonin 5HT1A receptor in rat brain hippocampus. It counts as tissue-based. In outline: (§1)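 Full competition binding with 8–10 drug concentrations (10^-10–10^-3 M), each in triplicate. Ki was derived from at least three experiments.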

The target in experiment [2] is 5-hydroxytryptamine receptor 2A (Rattus norvegicus, UniProt P14842). Nature of the experiment: Displacement of [3H]ketanserin from serotonin 5HT2A receptor in rat brain cortex. It counts as tissue-based. In outline:
as §1
For orientation: Displacement assays read how much labelled ligand stays bound in the presence of the test substance.

Experiment [3] deals with D(2) dopamine receptor (Rattus norvegicus, UniProt P61169). Nature of the experiment: Displacement of [3H]spiperone from dopaminergic D2 receptor in rat striatal membrane. It counts as cell membranes, Striatum. The method, boiled down:
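Rat striatal membranes incubated with [3H]spiperone, with 50 nM ketanserin added to block 5-HT2A sites. Nonspecific binding was defined with 5 μM (±)-butaclamol. Incubation 30 min at 37 °C, stopped by vacuum filtration, washed with 50 mM potassium phosphate pH 7.4, counted by liquid scintillation. Estimated Ki (Cheng–Prusoff) came from two concentrations (0.1, 1 μM) in triplicate, three experiments.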

Experiment [4] has as its system Mus musculus. Nature of the experiment: Antidepressant-like activity in Swiss Albino mouse at 10 mg/kg by forced swimming test. The experiment is classed as functional. In outline:
(§2)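 Porsolt forced swim in male Albino Swiss mice, agents given ip (1% Tween 80 suspension) 30 min beforehand. Mice were placed in a cylinder 10 cm wide holding 6 cm of water at 23–25 °C for 6 min. Floating immobility was timed over the last 4 min. n = 9-10 per group; ANOVA with Dunnett's test.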

Experiment [5] deals with Mus musculus. Nature of the experiment: Antidepressant-like activity in Swiss Albino mouse at 20 mg/kg by forced swimming test. The experiment is classed as functional. The method, boiled down: as §2
The test system of experiment [6] is Mus musculus. Nature of the experiment: Antidepressant-like activity in C57BL/6J mouse at 5 mg/kg by tail suspension test. It counts as functional.
In experiment [7] the test system is Mus musculus. Nature of the experiment: Antidepressant-like activity in C57BL/6J mouse at 10 mg/kg by tail suspension test. The experiment is classed as functional. In outline:
(§3)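 Tail suspension in male C57BL/6J mice (22–23 g), dosed ip in 1% Tween 80 suspension 30 min before the test. Each mouse hung by adhesive tape about 1 cm from the tail tip, 75 cm above the floor. Total immobility, meaning no limb or body movement except breathing, was scored manually over 6 min. n = 9-10 per group; one-way ANOVA then Dunnett's test.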

Experiment [8] deals with Mus musculus. Nature of the experiment: Antidepressant-like activity in C57BL/6J mouse at 20 mg/kg by tail suspension test. The experiment is classed as functional. The method, boiled down: as §3
The species named for experiment [9] is Mus musculus. Nature of the experiment: Decrease in body temperature in Albino Swiss mouse.
Experiment [10] has as its target T2, 5-hydroxytryptamine receptor 1A (Mus musculus) (UniProt Q64264).
T2 sequence (whole entry): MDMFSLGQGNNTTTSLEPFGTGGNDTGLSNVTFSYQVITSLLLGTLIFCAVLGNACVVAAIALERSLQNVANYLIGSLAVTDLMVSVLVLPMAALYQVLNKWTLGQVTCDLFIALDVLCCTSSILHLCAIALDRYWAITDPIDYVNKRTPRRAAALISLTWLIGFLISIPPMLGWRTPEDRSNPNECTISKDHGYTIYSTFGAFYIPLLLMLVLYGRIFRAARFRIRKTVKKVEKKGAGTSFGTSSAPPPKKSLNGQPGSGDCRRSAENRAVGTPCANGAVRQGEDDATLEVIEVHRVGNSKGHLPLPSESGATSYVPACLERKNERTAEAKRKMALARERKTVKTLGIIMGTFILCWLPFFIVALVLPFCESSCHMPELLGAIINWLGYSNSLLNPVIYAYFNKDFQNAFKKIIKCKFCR
Nature of the experiment: Activity at 5HT1A receptor in Swiss Albino mouse assessed as decrease in 8-OH-DPAT induced body temperature. The experiment is classed as functional. Particulars: filed as agonist. The method, boiled down: (§4)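 Male Albino Swiss mice. 8-OH-DPAT 5 mg/kg sc induced hypothermia. Test agents were suspended in 1% aqueous Tween 80 and given ip 45 min before 8-OH-DPAT. Rectal temperature was taken 15, 30, 45 and 60 min after 8-OH-DPAT and expressed as change (Δt) from basal temperature. Six to ten animals per dose.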

The test system of experiment [11] is Mus musculus. Nature of the experiment: Anxiolytic-like activity in Swiss Albino mouse at 5 mg/kg by four plate test. It counts as functional. The method, boiled down:
(§5)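 Four-plate test in male Albino Swiss mice, dosed ip 30 or 60 min before testing. After 15 s of exploration, each plate-to-plate crossing triggered a 0.5 s, 120 V floor shock, with no new shock for the next 3 s. Punished crossings were counted over 60 s. n = 10 per group; ANOVA with Dunnett's test.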

The test system of experiment [12] is Mus musculus. Nature of the experiment: Anxiolytic-like activity in Swiss Albino mouse at 10 mg/kg by four plate test. The experiment is classed as functional. The method, boiled down:
as §5

For experiment [13], the system named is Mus musculus. Nature of the experiment: Anxiolytic-like activity in Swiss Albino mouse at 20 mg/kg by four plate test. It counts as functional. The method, boiled down:
as §5

In experiment [14] the test system is Mus musculus. Nature of the experiment: Antidepressant-like activity in Swiss Albino mouse at 5 mg/kg by forced swimming test. It counts as functional. The method, boiled down:
as §2

Experiment [15] is filed under the species Mus musculus. Nature of the experiment: Reduction in spontaneous locomotor activity in Swiss Albino mouse. It counts as functional, organism-based. The method, boiled down: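 Male Albino Swiss mice dosed ip were placed singly in photoresistor actometers (24 cm diameter, two light beams). Beam crossings were counted over the first 6 min and over a 30-min session. ANOVA with Dunnett's test.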

Experiment [16] is filed under the species Mus musculus. Nature of the experiment: Decrease in body temperature in C57BL/6J mouse. It counts as functional, organism-based.
Experiment [17] is filed under the species Mus musculus. Nature of the experiment: Effect on body temperature in Swiss Albino mouse. It counts as functional, organism-based. The method, boiled down: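 Male Albino Swiss mice received the agent alone ip as a suspension in 1% aqueous Tween 80. Rectal body temperature was read at 30, 60, 90 and 120 min after dosing and expressed as Δt from the basal value taken at the start. Six to ten animals per dose.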

The subject of experiment [18] is Mus musculus. Nature of the experiment: Anxiolytic-like activity in Swiss Albino mouse at 2.5 mg/kg by four plate test. The experiment is classed as functional. In outline: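 Male Albino Swiss mice (24–28 g), each used once, 10 per dose group. Dosing ip at 10 mL/kg, 30 or 60 min before testing depending on agent; tested compounds given as suspensions in 1% aqueous Tween 80. Four-metal-plate floor; 15 s exploration, then each plate-to-plate crossing shocked (120 V, 0.5 s), no new shock for 3 s if still running. Punished crossings counted over 60 s; one-way ANOVA, Dunnett's test.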

The subject of experiment [19] is Mus musculus. Nature of the experiment: Antidepressant-like activity in Swiss Albino mouse at 2.5 mg/kg by forced swimming test. It counts as functional. In outline: as §2
In experiment [20] the target is T2, 5-hydroxytryptamine receptor 1A (Mus musculus). Nature of the experiment: Antagonist activity at 5-HT1A receptor in Swiss Albino mouse assessed as decrease in 8-OH-DPAT induced body temperature. It counts as functional. The method, boiled down: as §4

Active and inactive are the calls of the source. The calls are words filed in the database; no cut-off is given here.

Sequence of D(2) dopamine receptor (P61169 whole entry): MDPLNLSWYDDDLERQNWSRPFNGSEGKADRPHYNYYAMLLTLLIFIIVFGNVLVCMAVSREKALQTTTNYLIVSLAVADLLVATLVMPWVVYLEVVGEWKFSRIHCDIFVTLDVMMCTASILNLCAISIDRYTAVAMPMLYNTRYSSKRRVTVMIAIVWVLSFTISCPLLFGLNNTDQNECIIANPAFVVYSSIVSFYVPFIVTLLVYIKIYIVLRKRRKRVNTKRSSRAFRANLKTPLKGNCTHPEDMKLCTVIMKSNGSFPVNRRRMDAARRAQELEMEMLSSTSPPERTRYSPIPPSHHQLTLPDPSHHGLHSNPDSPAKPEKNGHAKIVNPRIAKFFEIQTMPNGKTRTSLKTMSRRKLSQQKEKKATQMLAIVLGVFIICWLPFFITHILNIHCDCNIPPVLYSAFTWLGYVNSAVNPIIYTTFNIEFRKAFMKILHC
Sequence of 5-hydroxytryptamine receptor 2A (P14842 whole entry): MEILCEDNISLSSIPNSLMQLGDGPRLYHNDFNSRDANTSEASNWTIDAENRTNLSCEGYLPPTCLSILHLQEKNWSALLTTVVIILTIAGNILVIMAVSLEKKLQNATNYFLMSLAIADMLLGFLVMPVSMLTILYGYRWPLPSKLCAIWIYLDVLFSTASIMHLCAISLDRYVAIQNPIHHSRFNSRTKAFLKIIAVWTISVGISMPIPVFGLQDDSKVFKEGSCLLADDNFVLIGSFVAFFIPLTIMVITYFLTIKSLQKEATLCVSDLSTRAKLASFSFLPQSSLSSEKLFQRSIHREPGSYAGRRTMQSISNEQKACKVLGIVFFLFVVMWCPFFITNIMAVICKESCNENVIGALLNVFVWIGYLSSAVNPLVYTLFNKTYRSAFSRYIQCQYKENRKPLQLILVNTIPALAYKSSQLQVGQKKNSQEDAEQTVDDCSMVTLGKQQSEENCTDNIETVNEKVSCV

For `O=C1CCC(=O)N1CCCCN1CCN(c2cccc(Cl)c2)CC1`, the Ki (in general, the dissociation constant of the complex between target and ligand, obtained from inhibition or displacement) in experiment [1] was found to be 32 nM; in experiment [2], 121 nM; in experiment [3] it was 7800 nM.
With `CN(C)CCCN1c2ccccc2CCc2ccccc21` [IMIPRAMINE], the Activity in experiment [4] was 149.1 s; in [5], 107.8 s; in [6], 147.4 s; in experiment [7] it was 102.5 s; in experiment [8], 90.2 s.
Turning to `COc1ccccc1N1CCN(CCCCN2C(=O)C[C@H](NC(=O)C34CC5CC(CC(C5)C3)C4)C2=O)CC1`, the inhibitory constant (Ki) in experiment [1] was found to be 4 nM; in experiment [2] it was 173 nM; in [3], 1780 nM. For the same molecule, the outcome in [9] was Active.
For the molecule `COc1ccccc1N1CCN(CCCCN2C(=O)C[C@H](NC(=O)C3CCCC3)C2=O)CC1`, the Ki was determined as 23 nM in experiment [1], 480 nM in experiment [2] and 905 nM in experiment [3]. The Activity result is “Agonist” in [10]; 3.4 in [11]; 5.2 in experiment [12]; 6 in experiment [13]; 133.4 s in [14]; 123.3 s in experiment [4]. Moreover, the Activity in [5] came to 103 s. In experiment [15], the outcome was Active.
Regarding `COc1ccccc1N1CCN(CCCCNC(=O)[C@@H]2CCCN2C(=O)C2CCCCC2)CC1`, the result in [16] was Active. The Ki was 19 nM in experiment [1], 990 nM in [2] and 3590 nM in experiment [3].
On to `O=C(N[C@H]1CC(=O)N(CCCCN2CCN(c3cccc(Cl)c3)CC2)C1=O)C1CCCCC1`, for which the Ki in experiment [1] came to 26 nM; in experiment [2] it was 6.51 nM; in experiment [3], 2130 nM. The result in experiment [17] was inactive.
Consider `COc1ccccc1N1CCN(CCCCN2C(=O)C[C@H](NC(=O)C3CCCCC3)C2=O)CC1`, for which the Ki in experiment [1] amounted to 19 nM; in [2] it was 183 nM; in experiment [3] it was 2080 nM. The Activity entry in [10] is “Agonist”; in [18] it was 4.7; in experiment [11] it was 6.6; in [12] it was 7; in experiment [13], 7.5; in experiment [19] it was 131.6 s. The Activity in [14] was 110 s; in experiment [4], 102 s; in experiment [5] it was 128.1 s; in experiment [6] it was 147.9 s; in experiment [7] it was 129.1 s; in experiment [8] it was 116.1 s. In experiment [15], the outcome was inactive.
Turning to `COc1ccccc1N1CCN(CCCCN2C(=O)C[C@H](NC(=O)CC3CC4CCC3C4)C2=O)CC1` (stereo not given in full), the Ki amounted to 9 nM in experiment [1], 47 nM in [2] and 880 nM in [3]. Also, the outcome in experiment [9] was Active.
With `CN1C(=O)CN=C(c2ccccc2)c2cc(Cl)ccc21` [DIAZEPAM], the Activity in [18] is recorded as 6.8; in experiment [11] it was 6.7.
`O=C1C[C@H](NC(=O)C23CC4CC(CC(C4)C2)C3)C(=O)N1CCCCN1CCN(c2cccc(Cl)c2)CC1`: the Ki in experiment [1] was 47 nM; in [2] it was 25 nM; in [3], 21200 nM. Further, the values for the Activity in experiment [11], in experiment [12] and in experiment [13] were 4.6, 5.1 and 5.6, respectively. Moreover, the outcome in experiment [20] was Active.
For `O=C(N[C@H]1CC(=O)N(CCCCN2CCN(c3cccc(Cl)c3)CC2)C1=O)C1CCCC1`, the Ki in experiment [1] was 28 nM; in experiment [2], 47 nM; in [3], 12400 nM. The result in experiment [9] was Active.
For `O=C(CC1CC2CCC1C2)N[C@H]1CC(=O)N(CCCCN2CCN(c3cccc(Cl)c3)CC2)C1=O` (stereo not given in full), the Ki came out at 21 nM in [1], 4.2 nM in [2] and 776 nM in experiment [3]. Besides, the outcome in [17] was inactive.
In the case of `COc1ccccc1N1CCN(CCCCN2C(=O)CCC2=O)CC1`, the results for the Ki in [2] and in experiment [3] were 1510 nM and 490 nM, respectively.
